From ChEMBL document CHEMBL5346913, “C-glycosides analogues of the okadaic acid central fragment exert neuroprotection via restoration of PP2A-phosphatase activity: A rational design of potential drugs for Alzheimer's disease targeting tauopathies” (Eur J Med Chem, 2023) come the findings set out here.

The source made the active and inactive calls. The rule behind the calls is not given here.

The test system of data set [1] is SH-SY5Y. The experiment in a line: Neuroprotective activity against cytostatin-induced cytotoxicity in human SH-SY5Y cells assessed as protection against cell death at 1 uM […] by MTT assay relative to control. Format: functional. (Formazan colour is commonly taken as a measure of viable cells.)
The test system of data set [2] is SH-SY5Y. Description: Neuroprotective activity against rotenone/oligomycin-induced oxidative stress in human SH-SY5Y cells assessed as protection against cell death at 1 uM incubated for 20 to 24 hrs by MTT assay relative to control. As to conditions: time 20-24 hrs.
Data set [3] relates to Cortical neurone. The experiment in a line: Neuroprotective activity against glutamate-induced excitotoxicity in rat cortical neurons assessed as protection against cell damage at 1 uM preincubated with compound for 24 hrs followed by glutamate addition and measured after 20 hrs by MTT assay relative to control. Format: functional. The conditions noted are these: time 44 hrs.

Data set [4] concerns SH-SY5Y. The experiment in a line: Neuroprotective activity against okadaic acid-induced cytotoxicity in human SH-SY5Y cells assessed as protection against cell death at 1 uM incubated for 24 hrs by MTT assay relative to control. Format: functional. A digest of the protocol: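 SH-SY5Y cells were pre-incubated 24 h with compound at 1 μM, then co-incubated with okadaic acid 20 nM for 20 h. Viability was read by MTT reduction. Results are % protection relative to okadaic acid-treated cells without compound, as mean ± SEM of at least 4 independent experiments.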

The subject of data set [5] is SH-SY5Y. The experiment in a line: Activation of PP2A in human SH-SY5Y cells assessed as restoration of okadaic acid-induced phosphatase activity inhibition at 1 uM preincubated with compound for 24 hrs followed by okadaic acid addition and measured after 18 hrs by pNPP method. The conditions noted are these: time 42.0 hrs. Format: cell-based. Summed up: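 SH-SY5Y cells (MEM/F12, 10% FBS, 70000 cells/well) preincubated 24 h with compound, then exposed to OA 15 nM plus compound 1 μM for 18 h; phosphatase activity by pNPP method, normalized to untreated control; mean ± SEM, at least 4 independent experiments.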

Data set [6] relates to SH-SY5Y. Description: Activation of PP2A in human SH-SY5Y cells assessed as restoration of cytostatin-induced phosphatase activity inhibition at 1 uM preincubated with compound for 24 hrs followed by okadaic acid addition and measured after 18 hrs by pNPP method. Format: cell-based. The conditions noted are these: filed as activator, time 42.0 hrs, in the assay text read “followed by cytostatin addition” for “followed by okadaic acid addition”. A digest of the protocol:
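Cells were SH-SY5Y (70000/well), preincubated 24 h with compound, then given cytostatin 2 μM plus compound 1 μM for 18 h; pNPP-measured phosphatase activity normalized to untreated control; mean ± SEM, at least 3 independent experiments.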

Data set [7] has as its target Glycogen synthase kinase-3 beta (Homo sapiens) (UniProt P49841). The experiment in a line: Inhibition of okadaic-acid induced GSK-3beta hyperphosphorylation at Ser9 residue in human SH-SY5Y cells at 0.1 uM preincubated with compound for 24 hrs followed by okadaic acid addition and measured after 20 hrs by Western blot analysis. Format: cell-based. The conditions noted are these: time 44.0 hrs. Summed up: (§1)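 After 24 h preincubation with compound 0.1 μM, SH-SY5Y cells incubated 20 h with OA 20 nM plus compound; western blot for pTau (Ser202/Thr205) and pGSK-3β (Ser9); mean ± SEM of at least 3 independent experiments.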

The target in data set [8] is Microtubule-associated protein tau (Homo sapiens) (UniProt P10636). Description: Inhibition of okadaic-acid induced tau hyperphosphorylation at Ser202/Thr205 residues in human SH-SY5Y cells at 0.1 uM preincubated with compound for 24 hrs followed by okadaic acid addition and measured after 20 hrs by Western blot analysis. The conditions noted are these: time 44.0 hrs. Format: cell-based. A digest of the protocol:
as §1
(In general: A western blot detects proteins with antibodies after separation by electrophoresis.)

Data set [9] relates to HEK293T. The experiment in a line: Activation of GFP-tagged PP2A-B55alpha (unknown origin) transfected in HEK293T cells using K-R-pT-I-R-R peptide as substrate assessed as recovery of OA-induced PP2A inhibition by measuring increase in substrate phospho hydrolysis at 1 uM measured at 15 to 30 mins by Malachite green method. Format: cell-based. As to conditions: Homo sapiens, filed as activator, time 15-30 min.

Data set [10] has as its system HEK293T. The experiment in a line: Activation of GFP-tagged PP2A-B56alpha (unknown origin) transfected in HEK293T cells using K-R-pT-I-R-R peptide as substrate assessed as recovery of OA-induced PP2A inhibition by measuring increase in substrate phospho hydrolysis at 1 uM measured at 15 to 30 mins by Malachite green method. Format: cell-based. The conditions noted are these: Homo sapiens, filed as activator, time 15-30 min.

The subject of data set [11] is Mus musculus. Description: Cognitive enhancing effect in LPS-induced mouse model of cognitive impairment assessed as fold change in time exploring the new object at 10 mg/ml, ip by object recognition test. Format: functional. A digest of the protocol: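 Mice injected i.p. with LPS 1 mg/mL and co-injected i.p. with compound 10 mg/mL; object recognition test: day 1 arena familiarization, day 2 two identical objects, day 3 one replaced by an object differing in shape and size; exploration recorded 10 min; new vs old object exploration time compared; mean ± SEM.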

A short description of data set [12]: Permeability of the compound in porcine brain by spectrophotometry based PAMPA-BBB assay. As to conditions: pig. For orientation: In PAMPA a lipid-coated filter parts donor from acceptor wells.

Glycogen synthase kinase-3 beta (Homo sapiens), sequence (P49841 whole entry, looked up): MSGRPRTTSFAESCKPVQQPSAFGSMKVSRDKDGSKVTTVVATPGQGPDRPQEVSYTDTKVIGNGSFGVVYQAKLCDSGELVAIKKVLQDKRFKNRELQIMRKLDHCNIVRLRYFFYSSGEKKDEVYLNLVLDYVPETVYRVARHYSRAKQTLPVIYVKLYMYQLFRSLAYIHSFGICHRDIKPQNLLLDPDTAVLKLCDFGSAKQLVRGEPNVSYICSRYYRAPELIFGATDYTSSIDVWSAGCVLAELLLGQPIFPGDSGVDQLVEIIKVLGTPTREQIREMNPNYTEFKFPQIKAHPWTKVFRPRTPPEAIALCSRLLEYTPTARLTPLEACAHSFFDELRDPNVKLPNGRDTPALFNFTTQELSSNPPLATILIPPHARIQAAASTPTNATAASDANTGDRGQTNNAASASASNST
Microtubule-associated protein tau (Homo sapiens), sequence (P10636 whole entry): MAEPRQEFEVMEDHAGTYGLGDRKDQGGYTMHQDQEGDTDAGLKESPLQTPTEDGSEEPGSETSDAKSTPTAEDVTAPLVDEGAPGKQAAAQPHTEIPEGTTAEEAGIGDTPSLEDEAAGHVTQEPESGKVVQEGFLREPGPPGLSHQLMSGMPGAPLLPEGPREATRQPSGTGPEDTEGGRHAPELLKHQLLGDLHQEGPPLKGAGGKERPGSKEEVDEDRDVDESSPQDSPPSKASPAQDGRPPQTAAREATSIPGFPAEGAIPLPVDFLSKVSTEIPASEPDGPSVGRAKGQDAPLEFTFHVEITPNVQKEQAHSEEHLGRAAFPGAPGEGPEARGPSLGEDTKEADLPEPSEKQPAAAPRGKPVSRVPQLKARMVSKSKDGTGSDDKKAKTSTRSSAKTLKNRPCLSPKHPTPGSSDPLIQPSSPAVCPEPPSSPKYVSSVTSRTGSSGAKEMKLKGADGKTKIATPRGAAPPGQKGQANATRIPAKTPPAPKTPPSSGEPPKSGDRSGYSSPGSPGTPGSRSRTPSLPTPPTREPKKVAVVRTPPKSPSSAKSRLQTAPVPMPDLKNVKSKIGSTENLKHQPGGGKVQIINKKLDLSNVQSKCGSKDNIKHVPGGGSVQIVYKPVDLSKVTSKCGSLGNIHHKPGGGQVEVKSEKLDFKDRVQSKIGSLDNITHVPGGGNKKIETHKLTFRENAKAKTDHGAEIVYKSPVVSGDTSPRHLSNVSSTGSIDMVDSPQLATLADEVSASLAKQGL

Regarding `CC1(C)OC[C@H]2O[C@H](CCCOC(=O)c3ccccc3)C=C[C@@H]2O1`, the Activity in [1] came out at 37%; in data set [2] it was 15%; in data set [3], 17%; in [4] it was 69%. Also, in [5], the outcome was inactive.
For the compound `C=CC[C@@H]1C=C[C@H](O)[C@@H](CO)O1`, the Activity stood at 45% in [1], 30% in [2], 15% in data set [3] and 72% in [4]. For the same compound, the result in data set [6] was Active.
Take `OCCC[C@@H]1C=C[C@@H]2OC(c3ccccc3)OC[C@H]2O1` (some centres not stated): the Activity was determined as 52% in [1], 29% in data set [2], 12% in data set [3] and 82% in [4].
On to `CC1(C)OC[C@H]2O[C@H](C[C@H](O)CO)C=C[C@@H]2O1`, for which the Activity in data set [1] stood at 64%; in data set [2], 16%; in data set [3], 20%; in [4] it was 72%. In addition, the inhibition entry in data set [7] and in [8] was “Active” each time. Moreover, the outcome in data set [9], in [5] (filed as activator), in [6] and in data set [10] was Active. In addition, the “fold change (FC)” value in [11] is listed as 2.4. For the same compound, the permeability result in data set [12] is “Permeable”.
As for `COc1ccc2[nH]cc(CCNC(C)=O)c2c1` [MELATONIN], in data set [2], the Activity is 28%.
On to `C=CC[C@@H]1C=C[C@@H]2OC(c3ccccc3)OC[C@H]2O1` (some centres not stated), for which the Activity in data set [1] is reported as 49%; in [2] it was 26%; in [3], 15%; in [4] it was 80%.
For `C=CC[C@@H]1C=C[C@H](OC(C)=O)[C@@H](COC(C)=O)O1`, in that order: 47%, 23%, 19% and 84%.
The corresponding values for `CC1(C)OC[C@H]2O[C@H](CCCO)C=C[C@@H]2O1` are 45%, 5%, 6% and 81%.
Turning to `OC[C@H](O)C[C@@H]1C=C[C@@H]2OC(c3ccccc3)OC[C@H]2O1` (some centres not stated), the Activity stood at 21% in data set [1], 10% in [2], 29% in [3] and 40% in data set [4]. Moreover, the result in data set [5] (filed as activator) and in [6] was Active.
On to `C=CC[C@@H]1C=C[C@@H]2OC(C)(C)OC[C@H]2O1`, for which the Activity in data set [1] is 50%; in data set [2], 63%; in data set [3], 8%; in [4], 50%.
`CC12CC3CC(C)(C1)CC(N)(C3)C2` [MEMANTINE]: the figures for the Activity in [1], in data set [3] and in [4] were 57%, 22% and 60%, respectively.
With `CC1(C)OC[C@H]2O[C@H](C[C@@H](O)CO)C=C[C@@H]2O1`, the Activity in [1] was determined as 56%; in data set [2], 24%; in [3], 15%; in data set [4] it was 45%. Besides, the result in data set [6] was Active.
For the compound `O=C(OCCC[C@@H]1C=C[C@@H]2OC(c3ccccc3)OC[C@H]2O1)c1ccccc1` (some centres not stated), the Activity stood at 47% in [1], 7% in [2], 8% in data set [3] and 72% in [4]. In addition, in [5], the result was inactive.
In the case of `OC[C@@H](O)C[C@@H]1C=C[C@@H]2OC(c3ccccc3)OC[C@H]2O1` (some centres not stated), the Activity in data set [1] came out at 54%; in [2], 27%; in data set [3] it was 13%; in data set [4], 73%. In addition, in [6], the result was Active.
On to `O=C(OCCC[C@@H]1C=C[C@H](O)[C@@H](CO)O1)c1ccccc1`, for which the Activity in data set [1] is given as 1%; in data set [2], 3%; in data set [3], 17%; in [4], 20%. Further, in data set [5], the outcome was inactive.
